# Measurements reported in publication PMC9444296 (Investigative Radiology, 2022).
# Tests used:
# MATE1 = MATE1 (Homo sapiens, UniProt Q96FL8); assay: MATE1 inhibition, HEK293 cells; type: in vitro ADME; details: 1, 5, 10, 50, and 100 μM
# Gd = type: physicochemical; details: HPLC-UV
# In short: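 Test compound at 0.25 mM (final) was incubated with 0.25 mM DOTA, DTPA, HP-DO3A or EDTA, or with 0.50 mM ZnCl₂. Buffers were 0.05 M acetate pH 5 or 0.05 M Tris pH 7.4, at room temperature (25°C) or 37.5°C, for up to 30 days. Intact compound remaining was measured by HPLC-UV (C18; 0.08% TFA acetonitrile/water).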
# [1] = Plasma stability, human plasma; type: in vitro ADME; details: 0.5 mM, 37°C, HPLC; for average remaining percentage of intact MT218: n = 2
# In short: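 Test compound at 0.5 mM was incubated in human, rat or dog plasma at 37°C for up to 48 h, with PBS as control. Samples were mixed with methanol, centrifuged, and the intact compound was quantified by analytical reversed-phase (C18) HPLC.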
# [2] = Pharmacokinetics in SD rats; type: in vivo, rat; details: for AUC: AUC 0-4h; for AUC / AUCINF / C0 / Cl / MRT / T1/2 / Vz: Gd by ICP-MS, NCA, n = 3
# In short: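 SD rats (3/sex) received a single IV dose of 0.04, 0.1 or 0.2 mmol/kg. Jugular blood was drawn predose and at 2, 5, 10, 15, 30 and 45 min and 1, 2, 3 and 4 h. Parameters were derived by noncompartmental analysis.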
# GABAA = assay: SAFETYscan E/IC50 assay, GABAA; type: biochemical; details: concentration range 0.005 to 100 μM
# In short: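 Contract-laboratory in vitro panel of 78 targets, run in agonist and/or antagonist modes under provider SOPs over 0.005 to 100 μM. Panel formats included enzyme fragment complementation, FLIPR-based cellular assays, kinase binding and enzymatic assays.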
# [3] = Plasma protein binding, rat plasma; type: in vitro ADME; details: 37°C, 3 min, 10 kDa ultrafiltration, Gd by ICP-OES, n = 4
# In short: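 Test compound at 50, 80 or 110 μM was incubated with human, dog or rat plasma (alongside HSA 40 mg/mL and PBS) at 37°C for 3 min. Mixtures were kept overnight and centrifuged to remove insolubles. Gd was measured by ICP-OES, and the binding ratio was taken as bound over total concentration.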
# CYP1A2 = CYP1A2 (Homo sapiens, UniProt P05177); details: 0.01, 0.1, 1, 10, and 100 μM, pooled human liver microsomes 0.5 mg/mL
# [4] = SD rat ♀, 0.04 mmol/kg single IV
# [5] = SD rat ♀, 0.1 mmol/kg single IV
# [6] = SD rat ♀, 0.2 mmol/kg single IV
# [7] = SD rat ♂, 0.04 mmol/kg single IV
# [8] = SD rat ♂, 0.1 mmol/kg single IV
# [9] = SD rat ♂, 0.2 mmol/kg single IV
# Chain of CYP1A2 (P05177 whole entry): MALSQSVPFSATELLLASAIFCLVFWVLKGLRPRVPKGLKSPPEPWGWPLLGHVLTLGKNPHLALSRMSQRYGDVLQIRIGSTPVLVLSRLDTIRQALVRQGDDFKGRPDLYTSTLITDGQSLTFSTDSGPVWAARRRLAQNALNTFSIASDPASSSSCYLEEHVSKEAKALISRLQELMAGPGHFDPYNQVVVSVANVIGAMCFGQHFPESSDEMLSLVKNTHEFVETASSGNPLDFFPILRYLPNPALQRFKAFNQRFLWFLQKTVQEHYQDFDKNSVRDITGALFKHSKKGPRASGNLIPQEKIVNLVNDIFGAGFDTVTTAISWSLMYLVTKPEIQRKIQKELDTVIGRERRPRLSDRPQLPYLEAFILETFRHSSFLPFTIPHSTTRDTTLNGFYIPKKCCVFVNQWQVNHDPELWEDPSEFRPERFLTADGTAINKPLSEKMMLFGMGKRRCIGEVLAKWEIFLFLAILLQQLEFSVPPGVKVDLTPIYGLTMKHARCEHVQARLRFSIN
# Chain of MATE1 (Q96FL8 whole entry): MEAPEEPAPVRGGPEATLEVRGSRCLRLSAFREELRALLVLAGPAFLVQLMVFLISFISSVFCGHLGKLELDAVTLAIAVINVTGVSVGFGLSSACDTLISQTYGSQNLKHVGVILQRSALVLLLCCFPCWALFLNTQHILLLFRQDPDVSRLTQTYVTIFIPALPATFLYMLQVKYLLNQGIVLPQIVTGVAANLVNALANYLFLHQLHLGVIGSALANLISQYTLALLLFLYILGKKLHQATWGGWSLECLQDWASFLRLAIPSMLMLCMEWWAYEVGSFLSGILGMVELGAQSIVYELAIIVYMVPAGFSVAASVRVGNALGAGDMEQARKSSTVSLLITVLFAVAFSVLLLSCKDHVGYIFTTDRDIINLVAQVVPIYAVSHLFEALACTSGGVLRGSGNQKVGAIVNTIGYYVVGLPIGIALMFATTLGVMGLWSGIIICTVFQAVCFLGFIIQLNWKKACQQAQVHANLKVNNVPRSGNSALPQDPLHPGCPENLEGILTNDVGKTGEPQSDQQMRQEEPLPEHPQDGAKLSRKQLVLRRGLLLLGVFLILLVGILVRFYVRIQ
substance,measurement,setting,value
ZD2-N3-Gd(HP-DO3A) [MT218],inhibition of MATE1 transporter activity,MATE1,no inhibition potential
same,duration of chelation stability,"Gd; pH 5 (0.05 M acetate), 25°C",at least 30 days
same,dissociation of MT218 in the presence of Zn(II) ions,"Gd; pH 5, 37.5°C, 0.50 mM ZnCl2, at least 30 days",did not cause dissociation
same,stability of MT218,"Gd; pH 5, 37.5°C, acetate buffer",stable
same,stability of MT218 in the presence of free chelating ligands,"Gd; pH 5, 37.5°C, with 0.25 mM DOTA, DTPA, HP-DO3A or EDTA",Loss of MT218 was observed
same,average remaining percentage of intact MT218,[1]; 1 h,83.47%
same,average remaining percentage of intact MT218,[1]; 3 h,48.79%
same,average remaining percentage of intact MT218,[1]; 6 h,12.87%
same,average remaining percentage of intact MT218,[1]; 28 h,5.21%
same,average remaining percentage of intact MT218,[1]; 48 h,3.97%
same,enzymatic degradation half-life (t1/2),[1],2.63 h
same,AUC,[2]; [4],10.94 µg·h/mL
same,AUC,[2]; [5],27.84 µg·h/mL
same,AUC,[2]; [6],58.60 µg·h/mL
same,AUC,[2]; [7],11.08 µg·h/mL
same,AUC,[2]; [8],28.86 µg·h/mL
same,AUC,[2]; [9],53.17 µg·h/mL
same,AUC Ratio,"[2]; AUC(dose)/AUC(low dose), SD rat ♀, 0.04 mmol/kg",1
same,AUC Ratio,"[2]; AUC(dose)/AUC(low dose), SD rat ♂, 0.04 mmol/kg",1
same,AUC Ratio,"[2]; AUC(high dose)/AUC(low dose), SD rat ♀, 0.2 mmol/kg",5.36
same,AUC Ratio,"[2]; AUC(high dose)/AUC(low dose), SD rat ♂, 0.2 mmol/kg",4.80
same,AUC Ratio,"[2]; AUC(middle dose)/AUC(low dose), SD rat ♀, 0.1 mmol/kg",2.55
same,AUC Ratio,"[2]; AUC(middle dose)/AUC(low dose), SD rat ♂, 0.1 mmol/kg",2.61
same,AUCINF,[2]; [4],11.13 µg·h/mL
same,C0,[2]; [4],75.09 µg/mL
same,Cl,[2]; [4],568.10 mL/h/kg
same,MRT,[2]; [4],17.4 min
same,T1/2,[2]; [4],16.8 min
same,Vz,[2]; [4],224.22 mL/kg
same,AUCINF,[2]; [5],28.02 µg·h/mL
same,C0,[2]; [5],158.07 µg/mL
same,Cl,[2]; [5],575.39 mL/h/kg
same,MRT,[2]; [5],20.4 min
same,T1/2,[2]; [5],19.2 min
same,Vz,[2]; [5],273.35 mL/kg
same,AUCINF,[2]; [6],58.71 µg·h/mL
same,C0,[2]; [6],209.22 µg/mL
same,Cl,[2]; [6],552.59 mL/h/kg
same,MRT,[2]; [6],25.8 min
same,T1/2,[2]; [6],19.2 min
same,Vz,[2]; [6],256.40 mL/kg
same,AUCINF,[2]; [7],11.18 µg·h/mL
same,C0,[2]; [7],49.09 µg/mL
same,Cl,[2]; [7],578.42 mL/h/kg
same,MRT,[2]; [7],22.2 min
same,T1/2,[2]; [7],18 min
same,Vz,[2]; [7],243.09 mL/kg
same,AUCINF,[2]; [8],29.01 µg·h/mL
same,C0,[2]; [8],115.85 µg/mL
same,Cl,[2]; [8],550.32 mL/h/kg
same,MRT,[2]; [8],24 min
same,T1/2,[2]; [8],18.6 min
same,Vz,[2]; [8],240.18 mL/kg
same,AUCINF,[2]; [9],53.23 µg·h/mL
same,C0,[2]; [9],248.60 µg/mL
same,Cl,[2]; [9],591.30 mL/h/kg
same,MRT,[2]; [9],22.2 min
same,T1/2,[2]; [9],18 min
same,Vz,[2]; [9],255.24 mL/kg
same,mean plasma elimination half-life (t1/2),"[2]; rats, 0.1 mmol/kg IV",18.6 min
same,inhibition rate,GABAA,24.25%
same,binding ratio to plasma proteins,[3]; 50 μM,28.44%
same,binding ratio to plasma proteins,[3]; 80 μM,27.12%
same,binding ratio to plasma proteins,[3]; 110 μM,25.68%
same,inhibition of CYP1A2 activity,CYP1A2,did not inhibit
